Key:
Assay type in all cases: functional
LOX IMVI = assay: Cytotoxicity against human LOXIMVI cells assessed as cell growth at 10 uM; settings: read-out: Activity
Method in brief: (§1)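 NCI-60 screen: cells grown in RPMI 1640 with 5% FBS and 2 mM L-glutamine, plated at 5000–40,000 cells/well according to doubling time, and preincubated 24 h at 37 °C, 5% CO2. The single 10 µM dose (DMSO stock) was added, then incubated 48 h. Cells were TCA-fixed and stained with 0.4% SRB, read at 515 nm, and growth % calculated against time-zero and control plates.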

A549 = assay: Cytotoxicity against human A549 cells assessed as cell growth at 10 uM; settings: read-out: Activity
Method in brief: (§2)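 Single-dose NCI-60 screen at 10 µM. Cells were grown in RPMI 1640 with 5% FBS and 2 mM L-glutamine, then treated for 48 h at 37 °C. Protein was measured by SRB staining with absorbance at 515 nm. Percentage growth was recorded, and inhibition percentage was calculated as 100 minus growth percentage.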

PC-3 = assay: Cytotoxicity against human PC3 cells assessed as cell growth at 10 uM; settings: read-out: Activity; method in brief: as §1
NCI-H226 = assay: Cytotoxicity against human NCI-H226 cells assessed as cell growth at 10 uM; settings: read-out: Activity; method in brief: as §1
HOP-62 = assay: Cytotoxicity against human HOP62 cells assessed as cell growth at 10 uM; settings: read-out: Activity; method in brief: as §2
UO-31 = assay: Cytotoxicity against human UO31 cells assessed as cell growth at 10 uM; settings: read-out: Activity; method in brief: as §1
HCC 2998 = assay: Cytotoxicity against human HCC2998 cells assessed as cell growth at 10 uM; settings: read-out: Activity; method in brief: as §2
HCT-15 = assay: Cytotoxicity against human HCT15 cells assessed as cell growth at 10 uM; settings: read-out: Activity; method in brief: as §2
SN12C = assay: Cytotoxicity against human SN12C cells assessed as cell growth at 10 uM; settings: read-out: Activity; method in brief: as §1
UACC-257 = assay: Cytotoxicity against human UACC257 cells assessed as cell growth at 10 uM; settings: read-out: Activity; method in brief: as §1
K562 = assay: Cytotoxicity against human K562 cells assessed as cell growth at 10 uM; settings: read-out: Activity; method in brief: as §2
HT-29 = assay: Cytotoxicity against human HT-29 cells assessed as cell growth at 10 uM; settings: read-out: Activity; method in brief: as §2
SK-MEL-2 = assay: Cytotoxicity against human SK-MEL-2 cells assessed as cell growth at 10 uM; settings: read-out: Activity; method in brief: as §1
OVCAR-5 = assay: Cytotoxicity against human OVCAR5 cells assessed as cell growth at 10 uM; settings: read-out: Activity; method in brief: as §1
KM12 = assay: Cytotoxicity against human KM12 cells assessed as cell growth at 10 uM; settings: read-out: Activity; method in brief: as §1
NCI-H522 = assay: Cytotoxicity against human NCI-H522 cells assessed as cell growth at 10 uM; settings: read-out: Activity; method in brief: as §1
MOLT-4 = assay: Cytotoxicity against human MOLT4 cells assessed as cell growth at 10 uM; settings: read-out: Activity; method in brief: as §1
BT-549 = assay: Cytotoxicity against human BT549 cells assessed as cell growth at 10 uM; settings: read-out: Activity; method in brief: as §2
IGROV-1 = assay: Cytotoxicity against human IGROV1 cells assessed as cell growth at 10 uM; settings: read-out: Activity; method in brief: as §2
OVCAR-4 = assay: Cytotoxicity against human OVCAR4 cells assessed as cell growth at 10 uM; settings: read-out: Activity; method in brief: as §1
SR = assay: Cytotoxicity against human SR cells assessed as cell growth at 10 uM; settings: read-out: Activity; method in brief: as §1
CCRF-CEM = assay: Cytotoxicity against human CCRF-CEM cells assessed as cell growth at 10 uM; settings: read-out: Activity; method in brief: as §2
A498 = assay: Cytotoxicity against human A498 cells assessed as cell growth at 10 uM; settings: read-out: Activity; method in brief: as §2
MCF7 = assay: Cytotoxicity against human MCF7 cells assessed as cell growth at 10 uM; settings: read-out: Activity; method in brief: as §1
HCT-116 = assay: Cytotoxicity against human HCT116 cells assessed as cell growth at 10 uM; settings: read-out: Activity; method in brief: as §2
M14 = assay: Cytotoxicity against human M14 cells assessed as cell growth at 10 uM; settings: read-out: Activity; method in brief: as §1
SF-295 = assay: Cytotoxicity against human SF295 cells assessed as cell growth at 10 uM; settings: read-out: Activity; method in brief: as §1
MDA-MB-468 = assay: Cytotoxicity against human MDA-MB-468 cells assessed as cell growth at 10 uM; settings: read-out: Activity; method in brief: as §1
RXF 393 = assay: Cytotoxicity against human RXF393 cells assessed as cell growth at 10 uM; settings: read-out: Activity; method in brief: as §1
[1] = Cytotoxicity against human […] cells assessed as cell growth at 10 uM; settings: read-out: Activity; method in brief: as §1
OVCAR-3 = assay: Cytotoxicity against human OVCAR-3 cells assessed as cell growth at 10 uM; settings: read-out: Activity; method in brief: as §1
HL-60(TB) = assay: Cytotoxicity against human HL-60(TB) cells assessed as cell growth at 10 uM; settings: read-out: Activity
Method in brief: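 NCI 60-cell panel screen at a single concentration of 10 µM. Cells are grown in RPMI 1640 with 5% FBS and 2 mM L-glutamine and read by SRB protein staining at 515 nm. Percent growth is measured relative to time-zero and untreated controls; inhibition % is 100 minus growth %.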

OVCAR-8 = assay: Cytotoxicity against human OVCAR8 cells assessed as cell growth at 10 uM; settings: read-out: Activity; method in brief: as §1
NCI/ADR-RES = assay: Cytotoxicity against human NCI/ADR-RES cells assessed as cell growth at 10 uM; settings: read-out: Activity; method in brief: as §1
786-0 = assay: Cytotoxicity against human 786-0 cells assessed as cell growth at 10 uM; settings: read-out: Activity; method in brief: as §2
SK-MEL-5 = assay: Cytotoxicity against human SK-MEL-5 cells assessed as cell growth at 10 uM; settings: read-out: Activity; method in brief: as §1
NCI-H460 = assay: Cytotoxicity against human NCI-H460 cells assessed as cell growth at 10 uM; settings: read-out: Activity; method in brief: as §1
DU-145 = assay: Cytotoxicity against human DU145 cells assessed as cell growth at 10 uM; settings: read-out: Activity; method in brief: as §2
[2] = Growth inhibition of human NCI60 cells at 10 uM after 48 hrs by sulforhodamine B assay relative to control; settings: NCI60, 48 h, read-out: GI
Method in brief: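 Single-dose NCI screen at 10 µM across the 60-line panel, 48 h exposure at 37 °C after a 24 h preincubation. Adherent cells were fixed with cold TCA and stained with 0.4% SRB, and absorbance was read at 515 nm. Inhibition % was taken as 100 minus growth %, and the mean across all lines was reported.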

SF-268 = assay: Cytotoxicity against human SF268 cells assessed as cell growth at 10 uM; settings: read-out: Activity; method in brief: as §1
SW-620 = assay: Cytotoxicity against human SW620 cells assessed as cell growth at 10 uM; settings: read-out: Activity; method in brief: as §1
ACHN = assay: Cytotoxicity against human ACHN cells assessed as cell growth at 10 uM; settings: read-out: Activity; method in brief: as §2
CAKI-1 = assay: Cytotoxicity against human Caki1 cells assessed as cell growth at 10 uM; settings: read-out: Activity; method in brief: as §2
NCI-H23 = assay: Cytotoxicity against human NCI-H23 cells assessed as cell growth at 10 uM; settings: read-out: Activity; method in brief: as §1
SF-539 = assay: Cytotoxicity against human SF539 cells assessed as cell growth at 10 uM; settings: read-out: Activity; method in brief: as §1
NCI-H322M = assay: Cytotoxicity against human NCI-H322M cells assessed as cell growth at 10 uM; settings: read-out: Activity; method in brief: as §1
T47D = assay: Cytotoxicity against human T47D cells assessed as cell growth at 10 uM; settings: read-out: Activity; method in brief: as §1
SK-OV-3 = assay: Cytotoxicity against human SKOV3 cells assessed as cell growth at 10 uM; settings: read-out: Activity; method in brief: as §1
U-251 = assay: Cytotoxicity against human U251 cells assessed as cell growth at 10 uM; settings: read-out: Activity; method in brief: as §1
EKVX = assay: Cytotoxicity against human EKVX cells assessed as cell growth at 10 uM; settings: read-out: Activity; method in brief: as §2
COLO 205 = assay: Cytotoxicity against human COLO205 cells assessed as cell growth at 10 uM; settings: read-out: Activity; method in brief: as §2
SNB-19 = assay: Cytotoxicity against human SNB19 cells assessed as cell growth at 10 uM; settings: read-out: Activity; method in brief: as §1
Malme-3M = assay: Cytotoxicity against human MALME-3M cells assessed as cell growth at 10 uM; settings: read-out: Activity; method in brief: as §1
TK-10 = assay: Cytotoxicity against human TK10 cells assessed as cell growth at 10 uM; settings: read-out: Activity; method in brief: as §1
MDA-MB-435 = assay: Cytotoxicity against human MDA-MB-435 cells assessed as cell growth at 10 uM; settings: read-out: Activity; method in brief: as §1
HOP-92 = assay: Cytotoxicity against human HOP92 cells assessed as cell growth at 10 uM; settings: read-out: Activity; method in brief: as §2
MDA-MB-231 = assay: Cytotoxicity against human MDA-MB-231 cells assessed as cell growth at 10 uM; settings: read-out: Activity; method in brief: as §1
SK-MEL-28 = assay: Cytotoxicity against human SK-MEL-28 cells assessed as cell growth at 10 uM; settings: read-out: Activity; method in brief: as §1
[3] = Cytotoxicity against human Hs 578T cells assessed as cell growth at 10 uM; settings: read-out: Activity; method in brief: as §2
UACC-62 = assay: Cytotoxicity against human UACC62 cells assessed as cell growth at 10 uM; settings: read-out: Activity; method in brief: as §1
SNB-75 = assay: Cytotoxicity against human SNB75 cells assessed as cell growth at 10 uM; settings: read-out: Activity; method in brief: as §1

`Cc1cc(O)cc(-c2nn(CC#N)cc2-c2ccnc(-c3ccccc3)c2)c1` showed a growth at 10 µM (LOX IMVI) of 95.6%, a growth at 10 µM (A549) of 85.5% and a growth at 10 µM (PC-3) of 88.7%. For the same molecule, the growth at 10 µM (NCI-H226) was 77.7%, the growth at 10 µM (HOP-62) was 92.7% and the growth at 10 µM (UO-31) was 64.5%. It also gave a growth at 10 µM (HCC 2998) of 89.2%, a growth at 10 µM (HCT-15) of 54% and a growth at 10 µM (SN12C) of 77.6%. For the same molecule, the growth at 10 µM (UACC-257) was 95.6%, the growth at 10 µM (K562) was 71.5% and the growth at 10 µM (HT-29) was 61.9%. For the same molecule, the growth at 10 µM (SK-MEL-2) was 86.1%, the growth at 10 µM (OVCAR-5) was 93.2% and the growth at 10 µM (KM12) was 97.2%. For the same molecule, the growth at 10 µM (NCI-H522) was 57.2%, the growth at 10 µM (MOLT-4) was 71% and the growth at 10 µM (BT-549) was 93.5%. The growth at 10 µM (IGROV-1) was 72%, the growth at 10 µM (OVCAR-4) was 77.7% and the growth at 10 µM (SR) was 80.3%. It also gave a growth at 10 µM (CCRF-CEM) of 85.8%, a growth at 10 µM (A498) of 84.3% and a growth at 10 µM (MCF7) of 53.8%. For the same molecule, the growth at 10 µM (HCT-116) was 59.1%, the growth at 10 µM (M14) was 81.3% and the growth at 10 µM (SF-295) was 99.2%. For the same molecule, the growth at 10 µM (MDA-MB-468) was 61.8%, the growth at 10 µM (RXF 393) was 151% and the growth at 10 µM [1] was 84.5%. It also gave a growth at 10 µM (OVCAR-3) of 107%, a growth at 10 µM (HL-60(TB)) of 78.4% and a growth at 10 µM (OVCAR-8) of 70.2%. The growth at 10 µM (NCI/ADR-RES) was 66.7%, the growth at 10 µM (786-0) was 67% and the growth at 10 µM (SK-MEL-5) was 75.4%. The growth at 10 µM (NCI-H460) was 93.3%, the growth at 10 µM (DU-145) was 103% and the inhibition of growth at 10 µM [2] was 16.4%. For the same molecule, the growth at 10 µM (SF-268) was 99.6%, the growth at 10 µM (SW-620) was 87.6% and the growth at 10 µM (ACHN) was 74.4%. For the same molecule, the growth at 10 µM (CAKI-1) was 82.4%, the growth at 10 µM (NCI-H23) was 93.5% and the growth at 10 µM (SF-539) was 83.5%. For the same molecule, the growth at 10 µM (NCI-H322M) was 116%, the growth at 10 µM (T47D) was 59.2% and the growth at 10 µM (SK-OV-3) was 84.6%. For the same molecule, the growth at 10 µM (U-251) was 87.4%, the growth at 10 µM (EKVX) was 101% and the growth at 10 µM (COLO 205) was 108%. It also gave a growth at 10 µM (SNB-19) of 87%, a growth at 10 µM (Malme-3M) of 133% and a growth at 10 µM (TK-10) of 84.2%. It also gave a growth at 10 µM (MDA-MB-435) of 97.8%, a growth at 10 µM (HOP-92) of 57.3% and a growth at 10 µM (MDA-MB-231) of 80.7%. It also gave a growth at 10 µM (SK-MEL-28) of 85.2%, a growth at 10 µM [3] of 84.6% and a growth at 10 µM (UACC-62) of 59.8%. For the same molecule, the growth at 10 µM (SNB-75) was 43.2%.
